Sampled rows, rich in hits. Any-hit rate of the full collection: about 3.3%.
ABHD4 inh – ABHD4 inhibitors, primary screen, biochemical, fluorescence polarization, mouse | (Lyso)-N-acylphosphatidylethanolamine lipase (Mus musculus), Q8VD66 | purified mABHD4, FP-Rh probe fluorescence polarization | inhibition, % at 8.92 µM | 370,000 compounds, 0.54% hits;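 active = inhibition exceeding the mean over every tested compound plus 3 SD, cut at about 30% in these data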;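 note: 0% = plate median of compound wells and 100% = S159A mutant with DMSO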
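Assay system: mABHD4 protein; medium: HEPES pH 7.0, NaCl, Pluronic buffer; dosing: 8.92 µM, single dose; schedule: 45 min + 60 min at 25 °C; signal: FP readout, ex 525 nm / em 598 nm; read-out: normalized percent inhibition of probe labeling; repeats: single replicate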
rCAG RNA binder – binders of r(CAG) RNA repeats, primary screen, biochemical, fluorescence. r(CAG) RNA repeat, TO-PRO-1 dye displacement fluorescence. inhibition, % at 3 µM. 370,000 compounds, 1.3% hits. AID 651821, 2012;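 active = inhibition above the plate cutoff, the mean of all test compounds on that plate plus 3 SD, cut at about 35% in these data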;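 note: 0% = DMSO alone and 100% = 100 µM mitoxantrone as full dye displacement; higher means more dye released from RNA so lower well fluorescence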
HTRA1 inhibitor – HTRA1 serine protease inhibitors, primary screen, biochemical, fluorescence polarization, HTS; Q92743; recombinant HTRA1, FP-rhodamine activity-based probe; inhibition, % at 5.96 µM; 340,000 compounds, 0.5% hits; in the data active = inhibition above about 36%;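 note: 0% = enzyme with DMSO and 100% = wells lacking enzyme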
Target sequence (Q92743 whole entry, looked up): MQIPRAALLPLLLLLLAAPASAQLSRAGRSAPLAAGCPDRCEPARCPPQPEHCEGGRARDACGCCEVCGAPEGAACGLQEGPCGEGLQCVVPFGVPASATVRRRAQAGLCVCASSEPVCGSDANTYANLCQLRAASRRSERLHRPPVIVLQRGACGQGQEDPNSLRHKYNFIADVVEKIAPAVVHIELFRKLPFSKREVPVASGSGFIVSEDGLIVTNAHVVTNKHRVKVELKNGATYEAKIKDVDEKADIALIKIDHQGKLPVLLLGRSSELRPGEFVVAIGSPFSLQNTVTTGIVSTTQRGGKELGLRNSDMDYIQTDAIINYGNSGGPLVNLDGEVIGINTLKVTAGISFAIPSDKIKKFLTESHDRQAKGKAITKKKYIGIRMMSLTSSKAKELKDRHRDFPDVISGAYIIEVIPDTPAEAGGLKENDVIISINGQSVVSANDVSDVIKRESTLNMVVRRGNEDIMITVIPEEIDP
PRMT1 inh – PRMT1 methyltransferase inhibitors, primary screen, biochemical, fluorescence polarization; inhibition, % at 2.79 µM; recombinant PRMT1, activity-based probe fluorescence polarization; Protein arginine N-methyltransferase 1 (Homo sapiens), Q99873; 370,000 compounds, 1.3% hits;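 active = inhibition above about 21% made by adding two undisclosed values, limit read from the data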
SIAE inh – human SIAE inhibitors, primary screen, biochemical, fluorescence polarization, FP-Rh probe, 1536-well HTS | AID 1053197, 2014 | SIAE FP-Rh probe binding | inhibition, % at 9.66 µM | 370,000 compounds, 0.69% hits;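 active = inhibition above a cutoff: mean of compounds within the control limits plus 3 SD of those, cut at about 17% in these data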;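 note: 0% = plate median of compound wells and 100% = probe without SIAE protein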
HTRA1 conf – HTRA1 protease inhibitors, retest, confirmation, biochemical, fluorescence polarization. 1,600 compounds, 66% hits. inhibition, % at 5.96 µM. AID 540248, 2011. shares compounds with HTRA1 inhibitor. recombinant HTRA1, FP-rhodamine activity-based probe;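 active = mean inhibition over three repeats above a set limit taken from the earlier primary screen, cut at about 37% in these data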;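 note: 0% = HTRA1 with DMSO and 100% = wells lacking HTRA1; inhibitors block probe binding so polarization drops and inhibition rises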
Numbers without * were called inactive; . = not tested or not shown.

SMILES	ABHD4 inh	rCAG RNA binder	HTRA1 inhibitor	PRMT1 inh	SIAE inh	HTRA1 conf
COc1ccc(OCCSc2nc3ccccc3n2CC(=O)O)cc1	-3.3	5.1	3.6	0.3	4.6	.
O=C1CCCc2ccccc2N1Cc1ccc(F)cc1	2.8	-6.5	2.6	2.2	-1.1	.
CC(Sc1nnnn1-c1ccc(O)cc1)C(=O)NNC(=O)c1ccc(F)cc1 (stereo unspecified)	7.2	0.0	6.9	1.3	2.5	.
CC(=O)CC[C@H]1CC[C@]2(CCCN(S(C)(=O)=O)C2)O1	-5.9	4.6	.	-0.4	0.4	.
CCOC(=O)c1c(-c2ccc(C)o2)csc1NC(=O)CN(C)CC(=O)Nc1ccc(C)cc1	1.0	10.8	-28.2	21.7*	2.7	.
Cc1cc(O)c(Oc2cc(C)cc(O)c2O)c(O)c1	29.0	13.8	63.8*	37.6*	5.5	81.1*
CC(Oc1ccc(Br)cc1)c1nc2c3ccccc3nc(=S)n2[nH]1 (stereo unspecified)	-6.1	36.0*	-1.1	9.1	5.6	.
O=C1C(Cl)=C(N2CCCCC2)C(=O)C(Cl)=C1c1cnc(N2CCCCC2)s1	.	.	71.3*	.	.	16.8
c1ccc(CNc2c3ccccc3nc3ccccc23)cc1	-6.7	8.1	0.6	0.7	-3.0	.
CC(=O)/C(N=Nc1ccc(SC(F)F)cc1)=C(\C)O	-1.5	-3.1	-8.1	8.0	-4.0	.
O=C(CSc1ccc2c(c1)OCCO2)Nc1ccc(Br)cn1	3.6	-3.0	-9.7	12.2	1.8	.
CCC(=O)NC(c1cc(Cl)c2cccnc2c1O)C1CC1 (stereo unspecified)	0.7	0.3	38.5*	-1.1	8.1	51.2*
Cc1ccc(S(=O)(=O)N2CCCCC2)cc1NC(=O)CCc1nc2ccccc2c(=O)[nH]1	1.2	14.7	-5.7	21.7*	0.9	.
O=C(O)c1ccc2c(c1)[C@@H]1C=CC[C@@H]1[C@H](c1ccccn1)N2	70.3*	81.9*	46.5*	70.2*	17.3*	22.1
Cc1ccc(NC(=O)Nc2ccc3c(c2)[C@]2(CC(=O)N(CC(C)C)C2c2ccccc2)C(=O)N3C)cc1Cl (stereo partly specified)	1.2	8.2	.	-4.0	15.2	.
COc1cc(OC)cc(C(=O)Oc2c(CN3CCOCC3)cc(Cl)c3cccnc23)c1	8.1	0.1	38.4*	0.9	12.8	3.4
COC(=O)C1=C(C)N(Cc2ccc(C(F)(F)F)cc2)C(=NCc2ccc3c(c2)OCO3)NC1c1ccccc1 (stereo unspecified)	23.4	12.5	.	-6.8	-2.8	.
Cc1c[n+](C)ccc1CC1C([N+](=O)[O-])=C[N-]c2ncnn21 (stereo unspecified)	0.7	-0.4	0.9	2.5	3.1	.
CCn1ncc(NC(=S)Nc2ccc(OC)c(OC)c2)c1C(N)=O	18.5	1.7	3.6	22.4*	9.3	.
O=[N+]([O-])c1ccc(/C=N/Nc2ccc3ccccc3c2)o1	0.4	30.7	36.9*	10.8	8.0	15.8
CCCCSc1nc(SCC(=O)NCc2ccco2)c2c3c(sc2n1)COC(C)(CC)C3 (stereo unspecified)	-3.5	10.3	-18.9	5.5	-7.0	.
O=C(NC(c1ccc(Cl)cc1)c1cc(Cl)c2cccnc2c1O)c1cccnc1 (stereo unspecified)	0.1	-0.2	59.7*	1.5	1.2	52.1*
CON=C(C(=O)NC1C(=O)N2C(C(=O)O)=C(CSc3nc(=O)c(=O)[nH]n3C)CSC12)c1csc(N)n1 (stereo unspecified)	-4.9	16.8	5.2	21.4*	-6.5	.
O=C(N/N=C/c1ccc([N+](=O)[O-])o1)c1cc2ccccc2o1	29.2	16.8	28.4	7.4	6.8	.
CCCCNc1c2c3c(cccc3n(C)c1=O)C(=O)c1ccccc1-2	.	.	67.7*	.	.	69.8*
SMILES	ABHD4 inh	rCAG RNA binder	HTRA1 inhibitor	PRMT1 inh	SIAE inh	HTRA1 conf
Cn1[nH]cc(C=NC(N)=O)c1=O	6.9	0.5	46.8*	-2.3	3.4	1.2
COc1cccc(/C=N/Nc2ncnc3c2ncn3Cc2ccccc2)c1O	25.0	9.4	41.3*	-2.5	2.9	47.4*
Nc1ccccc1N=Nc1ccccc1N	9.3	-6.8	41.9*	4.2	8.5	38.6*
Cc1sc2nc(CSCC(=O)Nc3ccc(Cl)cc3F)[nH]c(=O)c2c1C	1.1	-2.1	-5.1	-2.9	-4.3	.
CCOc1cc(CNc2ccc(N3CCCC3)cc2)cc(Cl)c1OC	27.7	13.4	55.4*	8.5	11.0	23.4
O=C(CCCn1c(SCC(=O)c2ccc(O)c(O)c2)nc2ccccc2c1=O)NCC1CCCO1 (stereo unspecified)	15.7	19.9	38.1*	6.7	8.4	36.4*
O=C(Nc1nccs1)c1ccc(-c2ccc(F)c(Cl)c2)o1	-3.9	12.5	-33.0	0.1	-40.1	.
c1ccc2c(c1)-c1ccccc1C2N1CCOCC1	-1.8	0.0	3.7	24.5*	-3.2	.
COC(=O)C1=C(C)N(C)C(=NCc2ccc(OC)cc2)NC1c1ccccc1 (stereo unspecified)	-4.5	6.7	.	-3.1	11.6	.
COCCNC(=O)[C@]1(C#N)CC(=O)N(C)[C@@H]1c1ccccc1	-0.5	-0.4	.	-1.0	0.8	.
O=C(O)CCN1C(=O)/C(=C\c2cccc(OCc3ccccc3)c2)SC1=S	5.1	6.7	-1.3	1.9	-7.1	.
CCCCS(=O)(=O)N1C2=NC(C(=O)OCC)=C(C(=O)OCC)C3N(Cc4ccc(Br)cc4)c4ccccc4[C@]23C[C@H]1C(=O)OC (stereo partly specified)	5.0	12.7	.	-0.5	-5.2	.
Cc1ccc(S(=O)(=O)N2CCCc3nc(-c4ccc(Br)cc4)ccc32)cc1	2.6	3.3	.	-2.3	-6.8	.
C#CCNC(=O)C[C@H]1C[C@@]2(C(=O)OC)C(=C[C@H](C(C)C)O[C@@H]2C2CC2)N(Cc2cccc3ccccc23)C1=O	-16.9	2.2	.	-5.4	-7.1	.
CC1CCCCN1C(=O)CCNC(=O)Cn1cnc2ccccc2c1=O (stereo unspecified)	-2.6	2.4	0.4	1.1	4.7	.
O=C(/C=C/c1cccc(Cl)c1)c1ccc([N+](=O)[O-])o1	8.0	13.5	42.9*	17.1	-5.2	.
COc1ccccc1N1C(=O)N(C(C)=O)C2C1Nc1ccccc1N2C (stereo unspecified)	25.9	9.5	49.2*	3.6	11.2	8.3
CCOc1ccc(CCNC(=O)CN2C(=O)NC3(CCCCCC3)C2=O)cc1OCC	-2.3	0.3	-2.2	-3.1	3.2	.
CCOC(=O)C1CCCN(C(=O)C2c3ccccc3Oc3ccccc32)C1 (stereo unspecified)	12.1	-8.1	52.9*	11.2	4.5	-7.6
CCc1cccc(Nc2cc(C)n(-c3cccc(CC)c3)c(=O)c2)c1	-6.6	1.6	.	-3.0	-5.8	.
O=C(Oc1c(CN2CCOCC2)cc(Cl)c2cccnc12)c1ccccc1F	27.2	3.1	40.9*	6.4	2.3	34.0

Screening data deposited in PubChem by The Scripps Research Institute Molecular Screening Center.
